Compound activity from PubChem.
MT stabilizer: microtubule stabilizers in HeLa cells; HeLa tubulin immunostaining HCS, 24 h; share of cells brighter than vehicle mean+2SD; % tubulin-high responders, % at 10 µM; 200,000 tested, 0.83% active; AID 2205;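 active = plate Z-score above 3 for both tubulin-high and condensed-nucleus cell shares, with cell loss under 80%, at 10 µM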;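 note: anti alpha tubulin signal scored within the nucleus-defined area of each cell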
Autophagy mod: modulators of autophagy; MEF GFP-LC3 puncta imaging; test concentration mostly 10 µM; calls only at 10 µM (by protocol); 190,000 tested, 0.98% active; AID 463193;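 active = percentage of spot-positive cells more than 3 SD above its plate mean, without a fluorescence outlier flag or 80% toxicity; inconclusive = no clear call, values can overlap the other calls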;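 note: spot-positive cell cutoff set from DMSO-treated cells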
b-catenin transl: alters nuclear translocation of beta-catenin in HeLa cells | immunofluorescence imaging | nuclear translocation activity, % at 5 µM | 190,000 tested, 0.3% active;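 active = nuclear translocation activity above 50% at 5 µM, with a well cell count of 50 or more; inconclusive = wells under 50 cells across six images, flagged as toxic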;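 note: per-cell ratio of nuclear to cytoplasmic median beta-catenin stain intensity; plate controls were DMSO negative control for no effect and GSK-3 inhibitor IX positive control for full effect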
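Signal – beta-catenin immunofluorescence imaging with DAPI · Test system – human HeLa cell line · Dosing – 5 µM primary single dose, 0.1% DMSO, 0.02–20 µM confirmation series · Measure – % activation, nuclear-to-cytoplasmic median beta-catenin signal ratio per cell · Incubation – 24 h compound exposure at 37°C, 5% CO2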
Hsp70 activator: Hsp70 transcriptional activation, primary screen. activation, % at 10 µM. HeLa Hsp70 promoter luciferase reporter, luminescence; scaled: vehicle 0, proteasome-inhibitor control 100%. AID 1203. 200,000 tested, 0.04% active;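 active = activation above the mean across all tested compounds plus 3 SD, cutoff set per campaign, cut at about 5.5% in these data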;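 note: 100% = MG132 at 30 µM as the positive control and 0% = DMSO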
Dynein transport: dynein cargo transport inhibition | 3617.4 mouse cells, GR-EGFP nuclear translocation imaging; test concentration mostly 20 µM; stimulated with dexamethasone, 1 µM; hits give low values | z-score, hits read low | 220,000 tested, 0.47% active | AID 1381;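 active = plate z-score of nuclear minus cytoplasmic receptor signal below a set negative limit, without overly bright fluorescence or cell loss, cut at about -3.5 in these data, passing the limit was not always enough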;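 note: z-score of nuclear minus cytoplasmic ring GR-EGFP intensity difference per well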
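Buffer or medium: tet-free medium with charcoal-stripped serum / Also added: dexamethasone agonist, 1.0 µM final, for 30 min / Timing: induction 48 h, compound 1 h, agonist 30 min / Measured by: high-content fluorescence imaging after fixation / Read-out: nuclear-to-cytoplasmic GR-EGFP distribution per well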
Dynein inh conf: dynein cargo transport inhibition, confirmation; calls only at 20 µM; 3617.4 GR-EGFP nuclear translocation imaging, dexamethasone-induced; 1,000 tested, 69% active; shares compounds with Dynein transport;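 active = inhibition of receptor movement into the nucleus at or above a set limit in both runs, with normal cell brightness and cell count; inconclusive = limit reached in only one run, brightness and count normal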;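 note: dexamethasone at 1 µM final in well for 30 min; nuclear minus cytoplasmic GR-EGFP mean intensity difference in channel 2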
* marks the source's active call; other numbers are inactive results; i = inactive; ? = inconclusive; . = not tested or not shown; + = active, no number. Most compounds without a hit are left out; they make up all but 2.1% or so of the library.

SMILES	MT stabilizer	Autophagy mod	b-catenin transl	Hsp70 activator	Dynein transport	Dynein inh conf
CN(c1ccccc1)c1cc(=O)[nH]c(=O)[nH]1	5.7	i	-1.0	0.1	-0.0834	.
O=C(CSc1ccccc1)N/N=C/c1ccccc1O	3.2	i	0.6	0.4	-0.996	.
CC1=C(C#N)C(=O)NC(=O)/C1=C\c1ccc(-c2ccc(C)cc2[N+](=O)[O-])o1	2.3	i	2.3	0.7	-0.31	.
O=C(CN(c1cccc(C(F)(F)F)c1)S(=O)(=O)c1ccc(Cl)c([N+](=O)[O-])c1)NCc1ccccc1	2.5	i	-1.2	-0.4	-5.54*	+
CCCCN(C)C1=CC2=CC(=C(C#N)C#N)CCC2CC1 (stereo not drawn)	3.9	?	9.0	-0.1	-8.14*	+
CCC(=O)NC(=S)NNC(=O)COc1ccc(Br)cc1	0.8	i	1.3	-0.3	-0.23	.
Cc1ccc(C2=NOC(=O)/C2=C\C=C\c2ccccc2)cc1	5.6	i	2.9	-0.4	-5.59*	+
C=CCOc1ccnc(-c2ccccc2)n1	.	.	-0.6	.	-0.644	.
CCc1ccc(/C=C/C(=O)c2c(C)cc(C)[nH]c2=O)cc1	5.4	i	0.8	0.0	-4*	+
CC(C)c1ccc(CN2CCN(C(=O)CCl)CC2)cc1	1.1	i	-3.3	-0.2	-5.92*	+
Cn1c(=O)c(NCCO)c2c3c(cccc31)C(=O)c1ccccc1-2	0.9	i	.	-0.3	-6.95*	+
COCCN(C(=O)CCl)C(C(=O)NC1CCCCC1)c1ccccc1C (stereo not drawn)	7.5	i	1.8	-0.5	-4.4*	+
CC(C)N(CC(=O)Nc1ccc(Cl)cc1C(F)(F)F)C(=O)CCl	2.9	i	.	0.3	-7.06*	+
COn1c(SCC(N)=O)nc2ccccc2c1=O	8.2	i	-3.2	-0.1	-1.35	.
Cc1ccc(CNC(=S)NCc2ccncc2)cc1	1.7	i	-2.2	-0.3	-0.603	.
CCCNC(=O)Cn1sc2nc(C)cc(C)c2c1=O	.	.	0.3	.	-4.78*	i
CS(=O)(=O)c1ccc(S(=O)CC(=O)OCc2ccccc2)c([N+](=O)[O-])c1 (stereo not drawn)	4.2	i	1.9	0.0	-5.57	+
COc1cccc(-c2nn(-c3ccccc3)cc2CNC(C)Cn2cncn2)c1 (stereo not drawn)	2.1	i	-0.9	0.0	-0.163	.
O=C(c1ccc(F)cc1)N1CCN2C(=O)c3ccccc3C12c1ccc(Cl)cc1 (stereo not drawn)	3.4	i	-3.0	-0.4	-0.109	.
Cc1cc([N+](=O)[O-])nn1CC(=O)c1ccccc1	2.4	i	-6.4	-0.2	-0.797	.
Cc1ccc(/C=C/C(=O)c2c(C)cc(C)[nH]c2=O)cc1	8.4	i	17.6	-0.2	-1.61	.
O=C(Cn1cnc2c(nnn2Cc2ccc(F)cc2)c1=O)Nc1ccccc1	.	.	-0.3	.	2.67	.
Cc1ccccc1-c1ccc(/C=C2/SC(N3CCOCC3)=NC2=O)o1	.	.	-0.1	.	-0.46	.
CCOc1ccc(-n2c(C)cc(C(=O)CCl)c2C)cc1	3.5	+	0.9	-0.2	-4.77*	+
CCCCc1cc(O)c(CCCC)c(O)c1	3.9	i	-1.5	0.1	-3.93*	+
SMILES	MT stabilizer	Autophagy mod	b-catenin transl	Hsp70 activator	Dynein transport	Dynein inh conf
CCNc1ccc(Br)cc(C(=O)/C=C/c2c(Cl)cccc2Cl)c1=O	38.5	+	7.0	0.2	-5.6	+
COC(=O)c1cc(=O)n(CCc2ccccc2F)c(=Nc2ccc(F)c(Cl)c2)s1	3.7	i	.	-0.1	-4*	+
O=C(O)c1cc2c(s1)CCCC2	3.0	i	-0.3	-0.2	0.712	.
COc1ccc(NC(=O)c2sc3nc(Cc4ccccc4)cc(C(F)(F)F)c3c2N)cc1OC	i	i	-1.4	-0.2	1.33	.
CCSc1nnc(-c2sc3nnc(-c4ccccc4)c(-c4ccccc4)c3c2N)o1	1.8	?	.	0.0	-7.42	i
COc1ccc(-c2nnc(N3CCCCC3)c3ccccc23)cc1	2.4	i	0.7	-0.1	-0.412	.
CC(C)(C)C1CCc2sc(-c3nnc(CCl)o3)cc2C1 (stereo not drawn)	2.5	i	0.6	0.1	-4.19*	+
O=c1cc(O)c2sc3nc(-c4ccccc4)cc(C(F)(F)F)c3c2[nH]1	3.2	i	-2.5	0.2	-1.11	.
O=C1N/C(=C/c2ccc(N3CCOCC3)o2)C(=O)N1c1cccc(Cl)c1	2.6	i	0.1	5.0	-4.15	i
CCOC(=O)c1c(NC(=O)c2cc(C)on2)c2cc([N+](=O)[O-])ccc2n1C	.	.	-1.8	.	1.9	.
COc1cc(/C=N/NC(=O)CNc2n[nH]c(=O)[nH]c2=O)ccc1OCc1ccccc1	.	.	0.2	.	0.0798	.
COc1ccc(CC(=O)NNc2ncnc3c2cnn3Cc2ccccc2)cc1OC	.	.	2.2	.	0.287	.
CN(C)CCCn1c(SCC(=O)N2c3ccccc3Sc3ccccc32)nc2ccccc2c1=O	19.1	i	0.2	-0.5	-4.19*	i
CCCNC(=O)c1nnsc1S(=O)c1ccc(Cl)cc1 (stereo not drawn)	5.7	i	-2.9	0.2	-4.76*	+
CC(=O)Nc1ccc(S(=O)(=O)Nc2nc3ccccc3nc2Nc2cccc(S(N)(=O)=O)c2)cc1	.	.	0.7	.	0.418	.
O=C(/C=C/c1ccc([N+](=O)[O-])cc1)Nc1ncc([N+](=O)[O-])s1	4.6	i	1.1	0.1	-0.996	.
CN(C(=O)CCl)C1CCCc2ccccc21 (stereo not drawn)	3.6	i	0.2	-0.5	-7.6*	+
O=C(NCc1ccccn1)c1coc(=O)c(Br)c1	3.9	i	0.5	-0.2	-4.12*	i
CCC(C)C(NC(N)=O)C(=O)Nc1ccc(OCc2ccccc2)cc1 (stereo not drawn)	.	.	-0.5	.	-1.01	.
CCOC(=O)c1c(C)oc2c1c(C(c1ccncc1)N1CCOCC1)c(O)c1ccccc12 (stereo not drawn)	5.2	i	.	0.3	-3.54*	i
CC[n+]1c(/C=C/C=C/N(C(C)=O)c2ccccc2)sc2ccccc21	75.3	+	.	-0.2	-3.88*	+
COC(=O)[C@H](C)NC(=O)Nc1cccc(Br)c1	.	.	-2.7	.	0.00939	.
CC(C)c1ccc2c(c1)C(c1ccc(N3CCOCC3)cc1)=NNC(c1cccs1)=N2	1.7	i	3.9	-0.3	-1.68	.
CCCCCc1cc(O)c2c(C)cc(=O)oc2c1	4.4	i	2.3	-0.3	-0.41	.
Cc1cccc(C)c1N1CCN(S(=O)(=O)N(C)C)CC1	2.1	i	-0.6	-0.4	-0.195	.
O=C(CCl)N1N=C(c2ccco2)CC1c1cccs1 (stereo not drawn)	9.3	i	3.0	-0.4	-4.3*	+
